# From ChEMBL document CHEMBL1914456, “Design, synthesis and biological evaluation of mannosyl triazoles as FimH antagonists” (Bioorg Med Chem, 2011)
# Tests used:
# [1] = Thermodynamic solubility of the compound at pH 6.5 after 24 hrs by shake flask method using LC-MS analysis; assay type: physicochemical; conditions: buffer, read-out: Therm_solubility
# How it was run: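 1 mg solid shaken in 250 µL 50 mM phosphate buffer, pH 6.5: sonicated 15 min, shaken at 600 rpm and 25 °C for 2 h, then left 24 h. pH measured, then filtered by centrifugation. Filtrate diluted and quantified by LC-MS against a six-point calibration from 0.1 to 10 µg/mL.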
# [2] = target: Type 1 fimbrin D-mannose specific adhesin (Escherichia coli K-12) (UniProt P08191); test: Ratio of compound IC50 to n-heptyl alpha-D-mannopyranoside IC50 for Escherichia coli recombinant C-terminal 6His-tagged FimH-CRD with a C-terminal thrombin cleavage site expressed in Escherichia coli HM125 assessed as inhibition of streptavidin-horseradish peroxidase conjugated TM-PAA polymer binding after 3 hrs by spectrophotometry
# How it was run: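 FimH-CRD-Th-6His from E. coli HM125, purified on Ni-NTA, coated at 10 µg/mL in assay buffer (20 mM HEPES, 150 mM NaCl, 1 mM CaCl2, pH 7.4) overnight at 4 °C. Wells blocked with 3% BSA for 2 h at 4 °C. Four-fold serial dilutions of compound in buffer with 5% DMSO were added with streptavidin-peroxidase-coupled TM-PAA polymer (0.5 µg/mL). Plates were incubated 3 h at 25 °C, 350 rpm. ABTS was developed 4 min, stopped with 2% oxalic acid, and read at 415 nm. Each compound was run in duplicate and repeated at least twice. IC50 is the concentration that halves maximal specific TM-PAA binding. rIC50 is compound IC50 divided by the IC50 of n-heptyl α-D-mannopyranoside run on the same plate.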
# [3] = Permeability of the compound assessed as membrane retention at pH 5 to 7.4 after 16 hrs by PAMPA assay; assay type: ADME; conditions: pH 5, 16 h
# How it was run: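 PAMPA sandwich: donor wells with compound solution, acceptor filter impregnated with GIT-0 lipid and filled with acceptor sink buffer. Incubated undisturbed for 16 h. Donor and acceptor samples quantified by UV spectroscopy and LC-MS; log Pe and membrane retention calculated from these.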
# [4] = Octanol-phosphate buffer distribution coefficient, log D of the compound at pH 7.4 after 2 hrs by shake flask method using LC-MS analysis; assay type: physicochemical
# How it was run: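 Miniaturized shake flask. Phosphate buffer (0.1 M, pH 7.4) and 1-octanol mutually saturated. Analyte at 1 µM in buffer, overlaid with octanol at two volume ratios chosen by ALOGPS-predicted logP, three determinations per ratio.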
# [5] = target: Type 1 fimbrin D-mannose specific adhesin (Escherichia coli K-12, UniProt P08191); test: Antagonist activity at Escherichia coli recombinant C-terminal 6His-tagged FimH-CRD with a C-terminal thrombin cleavage site expressed in Escherichia coli HM125 assessed as inhibition of streptavidin-horseradish peroxidase conjugated TM-PAA polymer binding after 3 hrs by spectrophotometry
# How it was run: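 Plates coated overnight at 4 °C with 10 µg/mL FimH-CRD-Th-6His in 20 mM HEPES, 150 mM NaCl, 1 mM CaCl2, pH 7.4, then blocked with 3% BSA for 2 h at 4 °C. Fourfold serial dilutions in buffer with 5% DMSO plus 0.5 µg/mL streptavidin-peroxidase TM-PAA polymer, 3 h at 25 °C. ABTS for 4 min, stopped with oxalic acid, OD 415 nm. Duplicates, repeated at least twice; n-heptyl α-D-mannoside on each plate; IC50 from curve fit.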
# [6] = Antagonist activity at Escherichia coli […] FimH assessed as disaggregation of microorganism from guinea pig erythrocytes measured for 1400 secs by aggregometry; assay type: functional
# How it was run: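 E. coli UTI89 and guinea pig erythrocytes (separated on Histopaque), each adjusted to OD600 of 4 (1.9 × 10⁸ CFU/mL and 2.2 × 10⁶ cells/mL). Aggregation read as optical density at 740 nm, 37 °C, stirring at 1000 rpm. Instrument calibrated with protein-poor plasma in PBS as 100% and protein-rich plasma with erythrocytes as 0%. Triplicates; IC50 from area under the disaggregation curve.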
# [7] = tested on: Escherichia coli; test: Ratio of compound IC50 to n-heptyl alpha-D-mannopyranoside IC50 for Escherichia coli […] FimH assessed as disaggregation of microorganism from guinea pig erythrocytes measured for 1400 secs by aggregometry
# Type 1 fimbrin D-mannose specific adhesin (Escherichia coli K-12), sequence (P08191 whole entry): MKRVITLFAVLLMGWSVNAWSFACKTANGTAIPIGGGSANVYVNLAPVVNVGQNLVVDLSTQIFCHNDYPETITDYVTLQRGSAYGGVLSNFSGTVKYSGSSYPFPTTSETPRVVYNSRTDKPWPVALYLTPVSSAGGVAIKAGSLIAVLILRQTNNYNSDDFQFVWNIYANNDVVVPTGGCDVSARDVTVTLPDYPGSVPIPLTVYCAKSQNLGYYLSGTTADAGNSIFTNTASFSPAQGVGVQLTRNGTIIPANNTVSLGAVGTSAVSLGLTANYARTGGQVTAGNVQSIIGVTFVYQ
# Type 1 fimbrin D-mannose specific adhesin, sequence (P08191 whole entry): as above
SMILES,solubility thermodynamic at 24 h [1] [µg/mL],Ratio IC50 [2],R% [3],logD at 2 h [4],IC50 [5] [nM],IC50 [6],IC50 ([6]; read-out: IC50) [nM],Ratio IC50 [7]
O=[N+]([O-])c1ccc(-n2cc(CO[C@H]3O[C@H](CO)[C@@H](O)[C@H](O)[C@@H]3O)nn2)cc1,2600,6.1,4.9%,-0.16,–,–,–,–
CO[C@H]1O[C@H](CO)[C@@H](O)[C@H](O)[C@@H]1O,–,29,–,–,1900,–,–,–
OC[C@H]1O[C@H](n2cc(-c3cccnc3)nn2)[C@@H](O)[C@@H](O)[C@@H]1O,1380,3.3,10.3%,-1.04,216,–,–,–
OC[C@H]1O[C@H](OCc2cn(Cc3ccccc3)nn2)[C@@H](O)[C@@H](O)[C@@H]1O,> 3000,10.2,3%,-0.33,667,–,–,–
O=C([O-])c1ccc(-n2cc(CO[C@H]3O[C@H](CO)[C@@H](O)[C@H](O)[C@@H]3O)nn2)cc1.[Na+],> 3000,3.2,–,–,207,–,–,–
COc1cccc(Cn2cc(CCO[C@H]3O[C@H](CO)[C@@H](O)[C@H](O)[C@@H]3O)nn2)c1,> 3000,3.5,11.8%,< -1,229,–,–,–
O=C([O-])c1cccc(-n2cc(CO[C@H]3O[C@H](CO)[C@@H](O)[C@H](O)[C@@H]3O)nn2)c1.[Na+],> 3000,4.5,–,–,296,–,–,–
OC[C@H]1O[C@H](Cn2cc(COc3ccccc3)nn2)[C@@H](O)[C@@H](O)[C@@H]1O,–,5,impermeable,-0.83,327,–,–,–
OC[C@H]1O[C@H](Cn2cc(-c3ccc(C(F)(F)F)cc3)nn2)[C@@H](O)[C@@H](O)[C@@H]1O,525,3,impermeable,1.07,194,Not Active,–,–
OC[C@H]1O[C@H](n2cc(-c3ccc(C(F)(F)F)cc3)nn2)[C@@H](O)[C@@H](O)[C@@H]1O,159,2.2,17.2%,1.45,144,–,249000,3.2
OC[C@H]1O[C@H](OCc2cn(-c3ccncc3)nn2)[C@@H](O)[C@@H](O)[C@@H]1O,> 3000,1.1,9.2%,0.24,70,Not Active,–,–
COc1ccc(-n2cc(CO[C@H]3O[C@H](CO)[C@@H](O)[C@H](O)[C@@H]3O)nn2)cc1,2600,2.5,7.9%,-0.05,161,–,–,–
OC[C@H]1O[C@H](OCCc2cn(-c3ccncc3)nn2)[C@@H](O)[C@@H](O)[C@@H]1O,> 3000,2.3,4.3%,< -1.5,153,–,277000,3.6
COc1ccc(Cn2cc(CO[C@H]3O[C@H](CO)[C@@H](O)[C@H](O)[C@@H]3O)nn2)cc1,> 3000,7.8,3.1%,-0.4,511,–,–,–
OC[C@H]1O[C@H](n2cc(-c3ccccc3)nn2)[C@@H](O)[C@@H](O)[C@@H]1O,> 3000,3.8,6.4%,0.21,–,–,–,–
CCCCCCCO[C@H]1O[C@H](CO)[C@@H](O)[C@H](O)[C@@H]1O,> 3000,–,21%,1.65,65.6,–,–,1
